Source: ChEMBL document CHEMBL4304748, “Design, Synthesis, and Biological Evaluation of a New Series of Carvedilol Derivatives That Protect Sensory Hair Cells from Aminoglycoside-Induced Damage by Blocking the Mechanoelectrical Transducer Channel” (J Med Chem, 2019)
Activity calls are given as the source filed them. The calls are words filed in the database; no cut-off is given here.

What was measured:
Mus musculus [1] = species on record: Mus musculus; experiment: (§1) Otoprotective activity against gentamicin-induced outer hair cell death in CD-1 mouse cochlea at 20 uM after 48 hrs by TRITC-phalloidin staining-based microscopic analysis relative to control; assay type: functional
Summary of the method: (§2)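 Mouse cochlear cultures coincubated for 48 h with 5 μM gentamicin plus compound (5, 10 or 20 μM). OHCs counted in a 300 μm long segment of the mid-basal cochlea. Counts compared with 0.5% DMSO control and with gentamicin + 0.5% DMSO cultures.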

Mus musculus [2] = species on record: Mus musculus; experiment: Inhibition of MET in CD-1 mouse cochlea outer hair cells assessed as blockade of MET currents at 10 uM measured at -160 mV to +80 mV membrane potential by patch clamp assay relative to control
Summary of the method: (§3)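 OHC MET currents recorded before and during exposure to 10 μM compound. Fractional block taken as the current during exposure relative to the control current at each membrane potential.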

Mus musculus [3] = species on record: Mus musculus; experiment: (§4) Otoprotective activity against gentamicin-induced outer hair cell death in CD-1 mouse cochlea at 5 uM after 48 hrs by TRITC-phalloidin staining-based microscopic analysis relative to control; assay type: functional; summary of the method: as §2
Mus musculus [4] = species on record: Mus musculus; experiment: Inhibition of MET in CD-1 mouse cochlea outer hair cells assessed as blockade of MET currents at 10 uM measured at -164 mV membrane potential by patch clamp assay relative to control; summary of the method: as §3
Mus musculus [5] = species on record: Mus musculus; experiment: (§5) Otoprotective activity against gentamicin-induced outer hair cell death in CD-1 mouse cochlea at 10 uM after 48 hrs by TRITC-phalloidin staining-based microscopic analysis relative to control; assay type: functional; summary of the method: as §2
[6] = Cytotoxicity against CD-1 mouse cochlea assessed as induction of cell damage at 20 uM in presence of gentamicin after 48 hrs by confocal microscopic analysis; assay type: toxicity, tissue-based
Summary of the method: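 Mouse cochlear cultures exposed 48 h to 5 μM gentamicin plus 20 μM compound, with 0.5% DMSO and gentamicin-only controls. Hair cells and bundle morphology imaged, including confocal imaging of IHC stereociliary bundles. OHC survival counted in a 300 μm segment of the mid-basal region.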

Mus musculus [7] = species on record: Mus musculus; experiment: Inhibition of MET in CD-1 mouse cochlea outer hair cells assessed as reduction in MET currents at 10 uM measured at -160 mV to +80 mV membrane potential by patch clamp assay; summary of the method: as §3
Danio rerio [8] = species on record: Danio rerio; experiment: Otoprotective activity against neomycin-induced neuromast hair cell death in 4 days post fertilized AB zebrafish larvae assessed as increase in hair cell survival incubated for 1 hr by inverted microscopic method; assay type: functional, organism-based
Mus musculus [9] = species on record: Mus musculus; conditions: CD-1, 1 to 10 uM
[10] = Cytotoxicity against CD-1 mouse cochlea assessed as induction of cell death in outer hair cell at >=30 uM after 48 hrs in presence of gentamicin by confocal microscopic analysis; assay type: toxicity, tissue-based
Summary of the method: (§6)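 Mouse cochlear cultures exposed for 48 h to compound, either alone or with 5 μM gentamicin. Controls received 0.5% DMSO, or 5 μM gentamicin + 0.5% DMSO. Hair cell survival counted in a 300 μm segment of the mid-basal region. Confocal imaging used to assess IHC and OHC stereociliary bundle morphology.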

Mus musculus [11] = species on record: Mus musculus; conditions: CD-1, 10 uM
Pseudomonas aeruginosa [12] = experiment: Effect on gentamycin-induced antibacterial activity against Pseudomonas aeruginosa at 2.2 uM incubated for 16 to 20 hrs by BacTiter-Glo assay; assay type: ADME, organism-based; conditions: in vivo
[13] = Cytotoxicity in CD-1 mouse cochlea assessed as induction of cell death in outer hair cell at >=30 uM after 48 hrs by confocal microscopic analysis; assay type: toxicity, tissue-based; summary of the method: as §6
[14] = Cytotoxicity in CD-1 mouse cochlea assessed as disruption of hair bundle morphology in outer hair cell at 20 uM after 48 hrs by confocal microscopic analysis; assay type: toxicity, tissue-based; summary of the method: as §6
[15] = Binding affinity to MET in CD-1 mouse cochlear outer hair cells measured at +96 mV membrane potential by patch clamp assay
Summary of the method: (§7)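 MET currents recorded from OHCs before and during extracellular superfusion of compound at 1, 3 and 10 μM, over membrane potentials from -164 to +96 mV. Currents normalized to the peak control current at +96 mV for each cell. Dose–response curves built at each membrane potential and fitted with eq 1 to give K_D and Hill coefficient.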

[16] = Cytotoxicity in CD-1 mouse cochlea assessed as induction of cell damage in inner hair cell at 20 uM in presence of gentamicin after 48 hrs by confocal microscopic analysis; assay type: toxicity, tissue-based; summary of the method: as §6
Mus musculus [17] = species on record: Mus musculus; conditions: CD-1, 10 uM; remark: listed apart in the source
[18] = Cytotoxicity in CD-1 mouse cochlea assessed as induction of cell damage in inner hair cell at 20 uM after 48 hrs by confocal microscopic analysis; assay type: toxicity, tissue-based; summary of the method: as §6
[19] = as §4; assay type: functional; summary of the method: as §2
[20] = Cytotoxicity in CD-1 mouse cochlea assessed as induction of cell death in inner hair cell at >=30 uM after 48 hrs by confocal microscopic analysis; assay type: toxicity, tissue-based; summary of the method: as §6
Klebsiella pneumoniae [21] = experiment: Effect on gentamycin-induced antibacterial activity against Klebsiella pneumoniae at 11 uM incubated for 16 to 20 hrs by BacTiter-Glo assay; assay type: ADME, organism-based; conditions: in vivo
Mus musculus [22] = species on record: Mus musculus; experiment: Inhibition of MET in CD-1 mouse cochlear outer hair cells assessed as reduction in MET currents at 1 to 10 uM measured at -164 mV membrane potential by patch clamp assay; summary of the method: as §7
Staphylococcus aureus [23] = experiment: Effect on gentamycin-induced antibacterial activity against Staphylococcus aureus at 11 uM incubated for 16 to 20 hrs by BacTiter-Glo assay; assay type: ADME, organism-based; conditions: in vivo
[24] = Toxicity in 3 days post fertilized AB zebrafish larvae assessed as effect on blood circulation at 30 uM incubated for 48 hrs by inverted microscopic method; set-up: species or system Danio rerio; conditions: in vivo
Summary of the method: (§8)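 Zebrafish larvae at 3 dpf treated with compound at 30 or 100 μM for 48 h in three trials. Larvae scored for survival and for circulation, then startled and assayed for movement.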

[25] = as §1; assay type: functional; summary of the method: as §2
Danio rerio [26] = species on record: Danio rerio; experiment: Otoprotective activity against gentamicin-induced neuromast hair cell death in 4 days post fertilized AB zebrafish larvae assessed as increase in hair cell survival incubated for 6 hrs by inverted microscopic method; assay type: functional, organism-based
[27] = Toxicity in 3 days post fertilized AB zebrafish larvae assessed as reduction in larvae survival at 100 uM incubated for 48 hrs; set-up: species or system Danio rerio; conditions: in vivo; summary of the method: as §8
Pseudomonas aeruginosa [28] = experiment: Effect on gentamycin-induced antibacterial activity against Pseudomonas aeruginosa at 11 uM incubated for 16 to 20 hrs by BacTiter-Glo assay; assay type: ADME, organism-based; conditions: in vivo
Mus musculus [29] = species on record: Mus musculus; experiment: Inhibition of MET channel in CD-1 mouse cochlea outer hair cells assessed as reduction in GTTR uptake at 100 uM preincubated for 5 mins followed by GTTR addition and measured after 24 mins by microscopic method
Summary of the method: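 Mouse cochlear cultures pre-incubated 5 min with 100 μM compound or 1% DMSO, then 0.2 μM gentamicin Texas Red (GTTR) added. GTTR fluorescence intensity measured in first-row OHCs, with 10 cells analysed from each of three separate experiments (N = 30).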

[30] = Cytotoxicity in CD-1 mouse cochlea assessed as disruption of hair bundle morphology in inner hair cell at 20 uM in presence of gentamicin after 48 hrs by confocal microscopic analysis; assay type: toxicity, tissue-based; summary of the method: as §6
Staphylococcus aureus [31] = experiment: Effect on gentamycin-induced antibacterial activity against Staphylococcus aureus at 2.2 uM incubated for 16 to 20 hrs by BacTiter-Glo assay; assay type: ADME, organism-based; conditions: in vivo
Mus musculus [32] = species on record: Mus musculus; experiment: Inhibition of MET channel in CD-1 mouse cochlea outer hair bundles assessed as time constant of inward current decline at 1 uM at holding potential of […] by patch clamp assay
Summary of the method: (§9)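 MET channels opened by steps from a holding potential of -84 mV, with 1 or 3 μM compound superfused. Currents averaged from 10 repetitions. The current decline was fitted with single exponentials to give time constants, and drug entry rates into hair cells were calculated from these.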

[33] = Toxicity in 3 days post fertilized AB zebrafish larvae assessed as effect on larval movement at 100 uM incubated for 48 hrs; set-up: species or system Danio rerio; conditions: in vivo; summary of the method: as §8
[34] = Binding affinity to MET in CD-1 mouse cochlear outer hair cells measured at -84 mV membrane potential by patch clamp assay; summary of the method: as §7
Mus musculus [35] = species on record: Mus musculus; conditions: CD-1, 10 uM; remark: listed apart in the source
[36] = Toxicity in 3 days post fertilized AB zebrafish larvae assessed as reduction in larvae survival at 30 uM incubated for 48 hrs; set-up: species or system Danio rerio; conditions: in vivo; summary of the method: as §8
Klebsiella pneumoniae [37] = experiment: Effect on gentamycin-induced antibacterial activity against Klebsiella pneumoniae at 2.2 uM incubated for 16 to 20 hrs by BacTiter-Glo assay; assay type: ADME, organism-based; conditions: in vivo
[38] = Toxicity in 3 days post fertilized AB zebrafish larvae assessed as effect on blood circulation at 100 uM incubated for 48 hrs by inverted microscopic method; set-up: species or system Danio rerio; conditions: in vivo; summary of the method: as §8
[39] = Cytotoxicity in CD-1 mouse cochlea assessed as disruption of hair bundle morphology in outer hair cell at 20 uM in presence of gentamicin after 48 hrs by confocal microscopic analysis; assay type: toxicity, tissue-based; summary of the method: as §6
[40] = Cytotoxicity in CD-1 mouse cochlea assessed as induction of cell death in inner hair cell at >=30 uM in presence of gentamicin after 48 hrs by confocal microscopic analysis; assay type: toxicity, tissue-based; summary of the method: as §6
Mus musculus [41] = species on record: Mus musculus; experiment: Inhibition of MET channel in CD-1 mouse outer hair bundles assessed as time constant of inward current decline at 3 uM at holding potential of […] by patch clamp assay; summary of the method: as §9
[42] = as §5; assay type: functional; summary of the method: as §2
[43] = Cytotoxicity in CD-1 mouse cochlea assessed as induction of cell death in outer hair cell at 10 to 20 uM after 48 hrs by confocal microscopic analysis; assay type: toxicity, tissue-based; summary of the method: as §6
[44] = Binding affinity to MET in CD-1 mouse cochlear outer hair cells measured at +16 mV membrane potential by patch clamp assay; summary of the method: as §7
[45] = Binding affinity to MET in CD-1 mouse cochlear outer hair cells measured at -164 mV membrane potential by patch clamp assay; summary of the method: as §7
Mus musculus [46] = species on record: Mus musculus; conditions: CD-1, 1 to 10 uM; remark: listed apart in the source
[47] = Cytotoxicity in CD-1 mouse cochlea assessed as disruption of hair bundle morphology in inner hair cell at 20 uM after 48 hrs by confocal microscopic analysis; assay type: toxicity, tissue-based; summary of the method: as §6

## COc1ccccc1OCCNC(=O)COc1cccc2[nH]c3ccccc3c12
Mus musculus [1]
  Activity: inactive

## COc1ccccc1OCCN(CCOc1ccccc1OC)CC(O)COc1cccc2[nH]c3ccccc3c12 (centres undefined)
Mus musculus [2]
  inhibition: 40%
Mus musculus [3]
  Activity: inactive
Mus musculus [1]
  Activity: Active
Mus musculus [4]
  inhibition: Active
Mus musculus [5]
  Activity: inactive

## COc1ccccc1OCCNCC(O)COc1ccc2c(c1)[nH]c1ccccc12 (centres undefined)
[6]
  Activity: Toxic
Mus musculus [1]
  Activity: inactive

## OC(COc1cccc2[nH]c3ccccc3c12)CN1CCN(c2ccccc2)CC1 (centres undefined)
Mus musculus [1]
  Activity: inactive

## CCCCNCC(O)COc1cccc2[nH]c3ccccc3c12 (centres undefined)
Mus musculus [3]
  Activity: inactive
Mus musculus [1]
  Activity: Active
Mus musculus [4]
  inhibition: 50 to 60%
Mus musculus [5]
  Activity: inactive

## COc1ccccc1OCCN(CCN1CCOCC1)CC(O)COc1cccc2[nH]c3ccccc3c12 (centres undefined)
Mus musculus [3]
  Activity: inactive
Mus musculus [1]
  Activity: Active
Mus musculus [7]
  inhibition: Active

## COc1ccccc1OCCCCCCOc1cccc2[nH]c3ccccc3c12
[6]
  Activity: Toxic
Mus musculus [1]
  Activity: inactive

## COc1ccccc1OCCNCC(O)COc1cccc2[nH]c3ccccc3c12 (centres undefined) [CARVEDILOL]
Danio rerio [8]
  EC50: 2470 nM
Mus musculus [9]
  inhibition: Active
[10]
  Activity: Toxic
Mus musculus [11]
  inhibition: Active
Pseudomonas aeruginosa [12]
  Activity: Non-Toxic
[13]
  Activity: Toxic
[14]
  Activity: Toxic
[15]
  Kd: 1500 nM
[16]
  Activity: Toxic
Mus musculus [17]
  inhibition: Active
[18]
  Activity: Toxic
[19]
  Activity: 54%
[20]
  Activity: Toxic
Klebsiella pneumoniae [21]
  Activity: Non-Toxic
Mus musculus [22]
  inhibition: inactive
Staphylococcus aureus [23]
  Activity: Non-Toxic
[24]
  Activity: Non-Toxic
[25]
  Activity: 100%
Danio rerio [26]
  EC50: 11000 nM
[27]
  Activity: Toxic
Pseudomonas aeruginosa [28]
  Activity: Non-Toxic
Mus musculus [29]
  inhibition: Active
[30]
  Activity: Toxic
Staphylococcus aureus [31]
  Activity: Non-Toxic
Mus musculus [32]
  TIME: 5e-06 h
[33]
  Activity: Toxic
[34]
  Kd: 2000 nM
Mus musculus [35]
  inhibition: Active
[36]
  Activity: Non-Toxic
Klebsiella pneumoniae [37]
  Activity: Non-Toxic
[38]
  Activity: Toxic
[39]
  Activity: Toxic
[40]
  Activity: Toxic
Mus musculus [41]
  TIME: 2.67e-06 h
[42]
  Activity: 100%
[43]
  Activity: Non-Toxic
[44]
  Kd: 100 nM
[45]
  Kd: 6300 nM
Mus musculus [46]
  inhibition: inactive
[47]
  Activity: Toxic

## CC(C)NCC(O)COc1cccc2ccccc12 (centres undefined)
Mus musculus [1]
  Activity: inactive
